Test system: Liver microsome
Experiment: Drug metabolism in Sprague-Dawley rat liver microsomes assessed as glucuronidation incubated for 5 mins prior to UDPGA addition measured after 5 to 30 mins by LC-UV analysis
Type: ADME
How it was run: (§1)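 Microsomes or Sf-9 Supersomes (5 µg protein in 200 µL 100 mM potassium phosphate pH 7.4) pre-treated with alamethicin on ice 15 min; substrate 10 µM final (2% DMSO), MgCl2 and saccharolactone 10 mM each; 5 min preincubation at 37 °C, then UDPGA to start. Samples taken at 5, 10, 15, 30 min (or 2, 5, 10, 15 min) into ACN with internal standard; LC-UV-ESI-MS/MS.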
A Drug metabolism of 2600 pmol/min/mg was found for `O=C(Nc1ccc(Cl)c(Cl)c1)Nc1ccc(Cl)cc1O` in this work. A Drug metabolism of 5500 pmol/min/mg was found for `O=C(Nc1ccc(Cl)cc1)Nc1cc(Cl)c(Cl)cc1O` in this work. A Drug metabolism of 8700 pmol/min/mg was found for `O=C(Nc1ccc(Cl)c(O)c1)Nc1ccc(Cl)c(Cl)c1` in this work.

Test system: not listed separately
Experiment: Drug metabolism in human intestinal microsomes assessed as glucuronidation incubated for 5 mins prior to UDPGA addition measured after 5 to 30 mins by LC-UV analysis
Type: ADME, Intestine, Microsome
How it was run: as §1
A Drug metabolism of 5700 pmol/min/mg was found for `O=C(Nc1ccc(Cl)c(Cl)c1)Nc1ccc(Cl)cc1O` in this work. A Drug metabolism of 3900 pmol/min/mg was found for `O=C(Nc1ccc(Cl)cc1)Nc1cc(Cl)c(Cl)cc1O` in this work. A Drug metabolism of 7100 pmol/min/mg was found for `O=C(Nc1ccc(Cl)c(O)c1)Nc1ccc(Cl)c(Cl)c1` in this work.

Biological target: T1, UDP-glucuronosyltransferase 1A1 (Homo sapiens, UniProt P22309)
T1 sequence (P22309 whole entry): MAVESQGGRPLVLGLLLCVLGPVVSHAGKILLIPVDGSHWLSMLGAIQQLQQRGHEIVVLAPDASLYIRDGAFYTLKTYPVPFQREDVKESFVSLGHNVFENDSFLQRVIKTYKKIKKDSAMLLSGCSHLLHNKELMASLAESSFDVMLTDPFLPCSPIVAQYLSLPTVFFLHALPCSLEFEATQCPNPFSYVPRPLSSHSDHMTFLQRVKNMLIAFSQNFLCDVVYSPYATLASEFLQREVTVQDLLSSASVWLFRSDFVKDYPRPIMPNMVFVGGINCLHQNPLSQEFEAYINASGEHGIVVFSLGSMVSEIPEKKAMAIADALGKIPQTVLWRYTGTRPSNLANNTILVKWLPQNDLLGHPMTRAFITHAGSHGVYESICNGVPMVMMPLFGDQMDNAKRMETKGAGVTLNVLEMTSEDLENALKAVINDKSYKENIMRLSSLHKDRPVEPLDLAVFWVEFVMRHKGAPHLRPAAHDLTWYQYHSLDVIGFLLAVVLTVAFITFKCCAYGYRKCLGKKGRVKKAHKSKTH
Experiment: Drug metabolism assessed as human UGT1A1-mediated glucuronidation expressed in baculovirus infected insect sf9 cells incubated for 5 mins prior to UDPGA addition measured after 5 to 30 mins by LC-UV analysis
Type: ADME
How it was run: as §1
A Drug metabolism of 850 pmol/min/mg was found for `O=C(Nc1ccc(Cl)c(Cl)c1)Nc1ccc(Cl)cc1O` in this work. A Drug metabolism of 820 pmol/min/mg was found for `O=C(Nc1ccc(Cl)cc1)Nc1cc(Cl)c(Cl)cc1O` in this work. A Drug metabolism of 520 pmol/min/mg was found for `O=C(Nc1ccc(Cl)c(O)c1)Nc1ccc(Cl)c(Cl)c1` in this work.

Biological target: T2, UDP-glucuronosyltransferase 1A4 (Homo sapiens, UniProt P22310)
T2 sequence (P22310 whole entry): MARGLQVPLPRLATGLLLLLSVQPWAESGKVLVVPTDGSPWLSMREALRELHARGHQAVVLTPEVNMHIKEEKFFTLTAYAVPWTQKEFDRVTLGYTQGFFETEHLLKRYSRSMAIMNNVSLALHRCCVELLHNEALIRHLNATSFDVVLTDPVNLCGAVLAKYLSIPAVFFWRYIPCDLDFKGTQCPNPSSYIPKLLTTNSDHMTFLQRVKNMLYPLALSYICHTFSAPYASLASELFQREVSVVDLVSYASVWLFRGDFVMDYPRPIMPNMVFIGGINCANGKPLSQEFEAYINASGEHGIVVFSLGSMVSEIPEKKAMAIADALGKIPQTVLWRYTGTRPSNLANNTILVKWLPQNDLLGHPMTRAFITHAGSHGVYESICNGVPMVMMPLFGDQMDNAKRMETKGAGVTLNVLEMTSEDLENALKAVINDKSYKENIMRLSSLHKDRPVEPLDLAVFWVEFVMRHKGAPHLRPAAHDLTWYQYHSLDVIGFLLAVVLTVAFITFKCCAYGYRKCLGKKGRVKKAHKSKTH
Experiment: Drug metabolism assessed as human UGT1A4-mediated glucuronidation expressed in baculovirus infected insect sf9 cells incubated for 5 mins prior to UDPGA addition measured after 5 to 30 mins by LC-UV analysis
Type: ADME
How it was run: as §1
In the case of `O=C(Nc1ccc(Cl)c(Cl)c1)Nc1ccc(Cl)cc1O`, the Drug metabolism is reported as “metabolite_not_detected”. In the case of `O=C(Nc1ccc(Cl)cc1)Nc1cc(Cl)c(Cl)cc1O`, the Drug metabolism is reported as “metabolite_not_detected”. In the case of `O=C(Nc1ccc(Cl)c(O)c1)Nc1ccc(Cl)c(Cl)c1`, the Drug metabolism is reported as “metabolite_not_detected”.

Biological target: T3, UDP-glucuronosyltransferase 1A8 (Homo sapiens, UniProt Q9HAW9)
T3 sequence (Q9HAW9 whole entry): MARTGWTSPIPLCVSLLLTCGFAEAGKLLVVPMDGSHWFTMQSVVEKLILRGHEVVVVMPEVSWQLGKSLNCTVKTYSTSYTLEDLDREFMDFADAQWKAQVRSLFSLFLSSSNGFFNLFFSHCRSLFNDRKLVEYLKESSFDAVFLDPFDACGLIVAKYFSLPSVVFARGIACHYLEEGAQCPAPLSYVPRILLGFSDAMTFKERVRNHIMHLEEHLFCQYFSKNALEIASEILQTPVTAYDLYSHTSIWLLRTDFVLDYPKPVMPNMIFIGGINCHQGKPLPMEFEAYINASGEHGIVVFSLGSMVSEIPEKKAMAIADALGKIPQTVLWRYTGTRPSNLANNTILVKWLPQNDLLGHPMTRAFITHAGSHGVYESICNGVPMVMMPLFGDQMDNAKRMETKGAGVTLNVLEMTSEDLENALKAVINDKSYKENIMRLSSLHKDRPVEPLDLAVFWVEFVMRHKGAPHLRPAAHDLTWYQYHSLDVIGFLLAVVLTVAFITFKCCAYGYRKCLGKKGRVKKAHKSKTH
Experiment: Drug metabolism assessed as human UGT1A8-mediated glucuronidation expressed in baculovirus infected insect sf9 cells incubated for 5 mins prior to UDPGA addition measured after 5 to 30 mins by LC-UV analysis
Type: ADME
How it was run: as §1
A Drug metabolism of 5700 pmol/min/mg was found for `O=C(Nc1ccc(Cl)c(Cl)c1)Nc1ccc(Cl)cc1O` in this work. A Drug metabolism of 5000 pmol/min/mg was found for `O=C(Nc1ccc(Cl)cc1)Nc1cc(Cl)c(Cl)cc1O` in this work. A Drug metabolism of 9400 pmol/min/mg was found for `O=C(Nc1ccc(Cl)c(O)c1)Nc1ccc(Cl)c(Cl)c1` in this work.

Biological target: T4, UDP-glucuronosyltransferase 2B4 (Homo sapiens, UniProt P06133)
T4 sequence (P06133 whole entry): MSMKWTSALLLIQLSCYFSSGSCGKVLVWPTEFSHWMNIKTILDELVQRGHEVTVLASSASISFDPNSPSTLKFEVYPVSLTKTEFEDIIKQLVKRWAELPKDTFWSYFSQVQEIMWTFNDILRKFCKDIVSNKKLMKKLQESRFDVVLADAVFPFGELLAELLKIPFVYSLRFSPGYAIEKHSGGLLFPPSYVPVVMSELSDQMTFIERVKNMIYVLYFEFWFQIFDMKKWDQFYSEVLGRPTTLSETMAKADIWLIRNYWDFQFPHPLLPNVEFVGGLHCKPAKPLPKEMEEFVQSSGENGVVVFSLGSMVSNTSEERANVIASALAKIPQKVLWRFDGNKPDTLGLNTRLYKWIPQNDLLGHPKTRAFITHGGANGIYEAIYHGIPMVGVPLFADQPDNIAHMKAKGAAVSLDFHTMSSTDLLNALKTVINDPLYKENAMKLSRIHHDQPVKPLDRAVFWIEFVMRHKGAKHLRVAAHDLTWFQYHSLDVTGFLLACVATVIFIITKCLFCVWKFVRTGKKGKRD
Experiment: Drug metabolism assessed as human UGT2B4-mediated glucuronidation expressed in baculovirus infected insect sf9 cells incubated for 5 mins prior to UDPGA addition measured after 5 to 30 mins by LC-UV analysis
Type: ADME
How it was run: as §1
For `O=C(Nc1ccc(Cl)c(Cl)c1)Nc1ccc(Cl)cc1O`, the Drug metabolism was “metabolite_not_detected”. With `O=C(Nc1ccc(Cl)cc1)Nc1cc(Cl)c(Cl)cc1O` the Drug metabolism was “metabolite_not_detected”. With `O=C(Nc1ccc(Cl)c(O)c1)Nc1ccc(Cl)c(Cl)c1` the Drug metabolism was “metabolite_not_detected”.
